From PubChem
In the library only some 2% were active in any assay of this set; here they are far more common.
E-sel inducer: induces E-selectin expression in human endothelial cells; HUVEC E-selectin immunofluorescence imaging; normalized: neutral wells 0, TNF-alpha wells 100; activation, % at 7.58 µM; 260,000 compounds, 0.37% hits;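 active means mean E-selectin-positive cell signal at least 10% of the positive control, reached in at least 60% of replicates, without over 20% cell loss; inconclusive means no rule given, readout overlaps actives, possibly toxicity-flagged; inactive means the rest, including those meeting only one limit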
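Test system: HUVEC | Signal: Immunofluorescence imaging | Read-out: Percent E-selectin-positive cells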
S100A4 MyoIIA: blocks human S100A4 binding to myosin IIA peptide; inhibition, % at 10.7 µM; 360,000 compounds, 0.14% hits; S100A4/TAMRA-MyoIIA peptide fluorescence polarization; AID 652163; P26447;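 active means mean inhibition of at least 70% across replicates, with every replicate also reaching that level; inconclusive means mean inhibition reaches 70% but some replicates fall short; inactive means mean inhibition below 70%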
Target sequence (P26447 whole entry, looked up): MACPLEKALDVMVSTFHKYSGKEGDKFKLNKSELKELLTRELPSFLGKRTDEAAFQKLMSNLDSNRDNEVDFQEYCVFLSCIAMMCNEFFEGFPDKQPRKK
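assay system = human S100A4 monomer with TAMRA-labelled myosin IIA peptide | also added = labelled myosin peptide probe, 5 nM | incubation = 5 min between mix addition and reading | control set = DMSO and TFP controls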
DENV2 CPE: inhibitors of DENV2 cytopathic effect; DENV2-infected cells, cytopathic effect rescue, plate reader; CPE inhibition, % at 9.99 µM; 350,000 compounds, 1.7% hits; AID 651640; in the data active means CPE inhibition above about 20%, passing the limit was not always enough; inconclusive means no clear call, values can overlap the other calls; tested in BHK-21 cells
Xi reactivation: reactivates the inactive X chromosome in mouse fibroblasts; activation, % at 7.58 µM; XiGFP mouse fibroblasts, % GFP-positive cells imaging, 3 d; cells co-treated with 5-aza-dC sensitizer; scaled so ellipticine positive control = 100%; AID 743238; 360,000 compounds, 0.055% hits;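 active means mean normalized replicate activation at least 10% and every replicate at or above 10%; inconclusive means only one of the two criteria met; inactive means mean below 10% and not all replicates reach 10%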
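System: XiGFP fibroblasts, SV40-immortalized. Medium: DMEM plus 5-aza-dC sensitizer. Doses: single point. Timing: 3 d treatment, 15 min room-temperature fixation. Control set: ellipticine 6 µM.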
Each line names hits and unclear results; the compound was inactive in the other large screens.

COc1ccc(C)cc1COC(=O)c1[nH]c(C)c(C(C)=O)c1C	none (no result: E-sel inducer)
CN(C)Cc1c(C(C)(C)O)[nH]c2ccccc12	none
CC(OC(=O)c1ccccc1NCCO)C(=O)NC1CCCCC1C (stereo not drawn)	DENV2 CPE 69
C[C@H](CO)N1C[C@H](C)[C@@H](CN(C)S(C)(=O)=O)Oc2cc(-c3ccccc3)ccc2S1(=O)=O	none
O=c1[nH]ncc(N2CCN(Cc3ccccc3)CC2)c1Cl	none (no result: E-sel inducer)
C#CCOCCOCCOCCNc1nc(N2CCN(C(=O)Cn3cc(CCO)nn3)CC2)nc(N2CCN(C(=O)[C@H]([C@@H](C)O)n3cc(CCCCN)nn3)CC2)n1	DENV2 CPE 21
COC(=O)[C@H](Cc1ccccc1)NC(=O)NCc1ccccc1	none
OC[C@@H]1CC[C@@H]2O[C@H](CCc3ccc(-c4ccccc4)cc3)[C@@H](n3cc(C4CC4)nn3)C[C@@H]2O1	DENV2 CPE 20.0 (no result: E-sel inducer, Xi reactivation)
O=C(CC1CC1)N1CC2(C1)[C@@H](c1ccccc1)[C@@H](CO)N2C(=O)c1cnccn1	DENV2 CPE 32.5
COc1cccc(NC(=O)CN(C)C(=O)CCCc2nc3ccccc3s2)c1	DENV2 CPE 24.7 (no result: E-sel inducer)
CC1(Cc2ccc(Cl)cc2)C(=O)Nc2ccc(-c3cccnc3)cc21 (stereo not drawn)	none
COc1ccc(NC(=O)Nc2cccc3c2O[C@H](CN(C)Cc2ccccc2)[C@H](C)CN([C@H](C)CO)C3=O)cc1	DENV2 CPE 29.5
C[C@H](CO)N1C[C@H](C)[C@@H](CN(C)C(=O)Nc2ccc3c(c2)OCO3)Oc2ccc(NS(C)(=O)=O)cc2CC1=O	DENV2 CPE 31
CC(Oc1ccccc1)C(=O)Nc1nc(-c2ccncc2)cs1 (stereo not drawn)	none (no result: E-sel inducer)
COc1ccc(OC)c(NC(=O)C2CCCN(S(=O)(=O)c3ccc(-n4cnnn4)cc3)C2)c1 (stereo not drawn)	none
COc1ccc(Cl)cc1-c1cc(C(=O)Nc2ccc(C)c(NS(C)(=O)=O)c2)[nH]n1	none
COCC(=O)Nc1ccc2c(c1)OC[C@@H](C)N(C(=O)Cc1cccnc1)C[C@H](C)[C@@H](OC)CN(C)C2=O	DENV2 CPE 49
COc1cc(/C=C/C(=O)NC(=O)c2ccccc2O)ccc1OC(C)=O	DENV2 CPE 73 (no result: E-sel inducer, Xi reactivation)
Cc1cccc(S(=O)(=O)N2CCCCN3[C@H](CO)[C@H](c4ccc(-c5cccnc5)cc4)[C@@H]3C2)c1	DENV2 CPE 47
CN(C)CCN(Cc1ccc(Cl)cc1)c1ccccn1	Xi reactivation 14.6
CCOC1=C2CN(S(=O)(=O)c3ccc(C)cc3)C(c3ccc(CC)cc3)CC2N(S(=O)(=O)c2ccc(C)cc2)C(c2ccc(CC)cc2)C1 (stereo not drawn)	none
CN(CC(=O)Nc1ccc(F)cc1)C(=O)CN1C(=O)NC2(CCCC2)C1=O	none (no result: E-sel inducer)
COc1ccccc1CNC(=O)[C@@H](NC(=O)C1CCN(C(=O)[C@@H]2CCCN2C(=O)OC(C)(C)C)CC1)C(C)C	DENV2 CPE 61 (no result: E-sel inducer, Xi reactivation)
Cc1cc(=O)oc2c(C)c(OC(C)C(=O)NC(Cc3c[nH]c4ccc(O)cc34)C(=O)O)ccc12 (stereo not drawn)	DENV2 CPE 76.8 (no result: E-sel inducer, Xi reactivation)
C#CCOCCOCCOCCNc1nc(N2CCN(C(=O)CCCCCCCCCCNC(=O)[C@H](CO)n3cc(CCCSC)nn3)CC2)nc(N2CCN(C(=O)CCCCCCCCCCNC(=O)[C@H](CO)n3cc(CCCSC)nn3)CC2)n1	DENV2 CPE 121
COc1ccccc1-c1cn(CC[C@H]2CC[C@@H](NC(=O)C3CC3)[C@@H](CO)O2)nn1	none
N#C[C@@H]1N[C@H](CO)[C@H]1c1ccccc1	DENV2 CPE 38
C=CCC1[C@H](C)[C@H]2[C@@H]3CC[C@@H](C3)[C@H]2CN1S(=O)(=O)c1ccc(C)cc1 (stereo partly drawn)	none
CC(=O)NCc1ccc(C(=O)COC(=O)COc2ccc(Cl)c(C)c2)s1	DENV2 CPE 65.0
CSCC[C@H](NC(=O)OC(C)(C)C)C(=O)N1CCC(C(=O)N[C@@H](C)C(=O)NCc2ccc(F)cc2)CC1	DENV2 CPE 36 (no result: E-sel inducer, Xi reactivation)
N#CCC(N)=C(C#N)C#N	none
